Activity calls are given as the source filed them.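 How the source made its calls: active means at 30 µM dose, two-repeat average suppression of induced P-selectin signal exceeds 50%; inactive means average suppression 50% or lower.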
Tested on: platelets, A23187-induced P-selectin, flow cytometry
Assay: inhibitors of A23187-stimulated platelet P-selectin exposure, confirmation, selectivity assay, cell-based, fluorescence, flow cytometry, platelets (AID 2527)
Conditions: at 30 µM; hits give high values
Procedure, shortened: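 System: stimulated platelets; schedule: 20 min compound, 15 min A23187, 20 min stain; signal: flow cytometry, PE anti-P-selectin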

**Q.** How did the inhibition turn out when `O=C(Nc1cccc(NC(=O)c2ccccc2Cl)c1)c1ccco1` was run?
**A.** 5.95% (inactive)

**Q.** How did the inhibition turn out when `CCCC(=O)Nc1cccc(NC(=O)c2ccccc2Br)c1` was run?
**A.** 3.45% (inactive)
